Shn3 inh set2: inhibitors of Schnurri-3 3'UTR reporter in osteoblasts; inhibition, % at 12.5 µM; Clone20 osteoblast Shn3 3'UTR firefly luciferase, 24 h; AID 588674; hit rate 0.52% among 360,000;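 active = mean inhibition of at least 75% with every replicate also reaching 75%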;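 note: 0% = median of neutral control wells and 100% = pilot-screen positive control compound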
EBV LMP1 NFkB: Epstein-Barr LMP1 NF-kappaB reporter inhibition | LMP1-induced NF-kappaB luciferase reporter cells, luminescence | inhibition, % at 12.5 µM | hit rate 0.69% among 350,000; in the data active = inhibition above about 41%;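 note: 0% = neutral control wells and 100% = reference inhibitor control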
EWS-Fli inh: blocks EWS/Fli oncoprotein-driven transcription; A673 NR0B1-luciferase reporter, viability-normalised; inhibition, % at 12.6 µM; hit rate 0.67% among 350,000;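 active = mean inhibition of at least 50% after viability correction, with every replicate also passing that limit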;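 note: firefly luciferase signal divided by Alamar Blue viability fluorescence both relative to DMSO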
aSyn 5UTR inh: MLPCN primary screen, SNCA 5' untranslated region. alpha-synuclein 5'UTR reporter, inhibitor activity. inhibition, % (tested at 7.5 µM). hit rate 0.82% among 300,000. AID 1813; in the data active = inhibition above about 60%;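 note: H4 neuroglioblastoma cells stably carrying SNCA 5'UTR luciferase fusion; 0% = DMSO wells and 100% = positive control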
FN deposit inh: fibronectin deposition inhibition. AH1F fibroblasts, Alexa488-fibronectin deposition fluorescence, overnight. inhibition, % at 12.6 µM. hit rate 0.086% among 350,000. AID 743247;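 active = mean inhibition across replicates of 30% or more, regardless of how many single replicates reach that level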;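 note: positive control wells lacked labelled fibronectin entirely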
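Assay system: AH1F fibroblasts / Quantity: 10000 cells per well / Medium: DMEM plus 2% serum, read in PBS / Reagent: labelled fibronectin 24 nM / Dosing: single dose, pinned / Times: 1 h cell attachment, overnight exposure to compound and label / Signal: fluorescence, ex 485 nm, em 525 nm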
PAX8 reporter: inhibitors of PAX8 transcriptional activity in RMG-I cells | RMG-I TPO-luciferase reporter, SteadyGlo, 24 h | inhibition, % at 12.6 µM | hit rate 1.2% among 360,000;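 active = mean replicate inhibition at least 60% with every replicate also reaching 60%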;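 note: luciferase light reporting Pax8 driven TPO promoter activity; plate controls were median of neutral control wells for no effect and mitoxantrone controls for full effect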
An asterisk follows results filed as active. In the library only some 2.1% were active in any assay of this set; here they are far more common.

`S=c1sc2c(Cl)ncnc2n1-c1ccccc1` gave Shn3 inh set2 -7, EBV LMP1 NFkB 27, EWS-Fli inh 74*, aSyn 5UTR inh 93*, FN deposit inh 12 and PAX8 reporter 93*.
For O=S(=O)(N[C@H]1CC[C@@H](CCn2cc(-c3cccnc3)nn2)O[C@H]1CO)c1ccccc1 the results were EWS-Fli inh -2 and PAX8 reporter -12.
`S=C(NCCN1CCOCC1)N/N=C/c1cccs1` gave Shn3 inh set2 -6, EBV LMP1 NFkB -2, EWS-Fli inh 9, aSyn 5UTR inh 7, FN deposit inh 18 and PAX8 reporter -11.
For Cc1c(/N=C(\[O-])Nc2ccc(Br)cc2)sn[n+]1C the results were Shn3 inh set2 -28, EWS-Fli inh 31, aSyn 5UTR inh 89*, FN deposit inh -7 and PAX8 reporter -42.
`COc1ccc(CN(C)C[C@@H]2OCCCC[C@@H](C)Oc3ccc(NC(=O)Nc4ccc(C(F)(F)F)cc4)cc3C(=O)N([C@H](C)CO)C[C@@H]2C)cc1` gave EWS-Fli inh -8 and PAX8 reporter -6.
Screening COc1cc(/C=N\Nc2nc3ccccc3[nH]2)cc(OC)c1OC returned Shn3 inh set2 51, EBV LMP1 NFkB 15, aSyn 5UTR inh -82, FN deposit inh 4 and PAX8 reporter -38.
For O=C(NC[C@H]1CC[C@@H]2[C@@H](CN2Cc2cc(-c3ccccc3)on2)O1)c1ccc2c(c1)OCO2 the results were EWS-Fli inh 1 and PAX8 reporter -29.
Screening COc1ccccc1NS(=O)(=O)c1cc(-c2cnc(C3CC3)o2)ccc1C returned Shn3 inh set2 14, EBV LMP1 NFkB -8, EWS-Fli inh 31, aSyn 5UTR inh 1, FN deposit inh 3 and PAX8 reporter 45.
Screening C[C@H](CO)N1C[C@H](C)[C@@H](CN(C)C(=O)Nc2cccc3ccccc23)Oc2ccc(NC(=O)C3CC3)cc2C1=O returned EWS-Fli inh -4 and FN deposit inh 6.
Screening COc1cccc(C#Cc2ccc([C@@H]3[C@@H](CO)N(C(=O)C4CCC4)[C@H]3C#N)cc2)c1 returned EWS-Fli inh 3, FN deposit inh -7 and PAX8 reporter 70*.
O=C(C[C@H]1CC[C@H]2[C@@H](COC[C@@H](O)CN2C(=O)Nc2ccccc2)O1)NCCc1ccncc1 was read as EWS-Fli inh -13, FN deposit inh -3 and PAX8 reporter -26.
COc1cccc(-c2ccc3c(c2)[C@@H]2[C@@H](CCN2C(=O)C2CCOCC2)[C@@H](CO)N3)c1 was read as EWS-Fli inh -5, FN deposit inh 9 and PAX8 reporter -8.
For O=C1OCC2=C1C(c1ccc(F)cc1)c1cc3c(cc1N2)OCO3 (stereo unspecified) the results were Shn3 inh set2 28, EBV LMP1 NFkB -4, EWS-Fli inh 67*, FN deposit inh -23 and PAX8 reporter 72*.
For O=C(Cn1ncc(Cl)c(Cl)c1=O)NC1CCCCC1 the results were Shn3 inh set2 64, EBV LMP1 NFkB -50, EWS-Fli inh 51* and PAX8 reporter 54.
O=C(CN1CCOCC1)NCC[C@H]1CC[C@H](NC(=O)c2ccccc2F)[C@@H](CO)O1 was read as EWS-Fli inh 2, FN deposit inh 1 and PAX8 reporter 0.
Screening Cc1cc(C)cc(NS(=O)(=O)c2ccc(-c3cnc(C4CC4)o3)cc2)c1 returned Shn3 inh set2 74, EBV LMP1 NFkB 18, aSyn 5UTR inh 93*, FN deposit inh -19 and PAX8 reporter 75*.
Screening CCN(CC)CCNC(=O)c1cc2c(-c3ccc(Cl)cc3)nn(C)c2s1 returned Shn3 inh set2 -13, EBV LMP1 NFkB -249, EWS-Fli inh 33, aSyn 5UTR inh -43, FN deposit inh -8 and PAX8 reporter 39.
For Cc1ccc(S(=O)(=O)N(C)C[C@H]2OCCCC[C@@H](C)Oc3ccc(NS(=O)(=O)c4ccc(F)cc4)cc3C(=O)N([C@@H](C)CO)C[C@H]2C)cc1 the results were EWS-Fli inh 2, FN deposit inh -9 and PAX8 reporter 83*.
Screening CCCN1C[C@@H](C)[C@H](OC)CN(C)C(=O)c2cc(NC(=O)c3ccccc3F)ccc2OC[C@H]1C returned EWS-Fli inh -14, FN deposit inh 4 and PAX8 reporter 1.
For Cc1ncc(CO)c(/C=N/NC(=S)Nc2ccc(F)cc2)c1O the results were Shn3 inh set2 10, EBV LMP1 NFkB 20, aSyn 5UTR inh 13, FN deposit inh -4 and PAX8 reporter -7.
`CS(=O)c1nc(-c2ccc(Br)cc2)cc(-c2ccccc2)c1C#N` (stereo unspecified) gave Shn3 inh set2 76, EBV LMP1 NFkB 13, EWS-Fli inh 16 and aSyn 5UTR inh 120*.
Screening COc1cccc(C#Cc2ccc([C@@H]3[C@@H](CO)N(C(=O)C4CCCCC4)[C@H]3C#N)cc2)c1 returned EWS-Fli inh 14, FN deposit inh -10 and PAX8 reporter 70*.
Screening CC(C)N1CCN(c2ccc(OC[C@H]3CO[C@](Cn4cncn4)(c4ccc(Cl)cc4Cl)O3)cc2)CC1 returned Shn3 inh set2 2, EBV LMP1 NFkB 56*, EWS-Fli inh 23, FN deposit inh 1 and PAX8 reporter 16.
CC(=O)N(C)C[C@@H]1Oc2cc(C#CCC3CCCC3)ccc2S(=O)(=O)N([C@H](C)CO)C[C@H]1C was read as EWS-Fli inh 22 and FN deposit inh 10.
Screening C[C@@H]1CCCCO[C@H](CN(C)S(=O)(=O)c2ccccc2)[C@H](C)CN([C@H](C)CO)C(=O)c2cc(NC(=O)Nc3ccc(C(F)(F)F)cc3)ccc2O1 returned EWS-Fli inh 4, FN deposit inh 6 and PAX8 reporter 52.
Screening Cc1ccc(C(C(=O)NCc2ccccc2)N(Cc2cccs2)C(=O)c2ccc3c(c2)OCCO3)cc1 (stereo unspecified) returned Shn3 inh set2 45, EBV LMP1 NFkB -3, EWS-Fli inh 10, aSyn 5UTR inh -10, FN deposit inh -4 and PAX8 reporter 45.
`O=C(NCc1ccccc1)C(c1ccccc1)N(Cc1ccccc1)C(=O)Cc1ccccc1` (stereo unspecified) gave EWS-Fli inh 71* and PAX8 reporter 79*.
`C[C@H](CO)N1C[C@H](C)[C@@H](CN(C)Cc2ccc(C(F)(F)F)cc2)Oc2ccc(NS(=O)(=O)c3ccc(Cl)cc3)cc2CC1=O` gave EWS-Fli inh 40, FN deposit inh -12 and PAX8 reporter 102*.
`NC(=S)N=Nc1ccc(NN=C(N)N)cc1` gave Shn3 inh set2 6, EBV LMP1 NFkB 86*, EWS-Fli inh -6, aSyn 5UTR inh 68*, FN deposit inh 2 and PAX8 reporter 1.
Screening Cc1cccc(N2C(=O)c3cccc4c(N5CCCCC5)c([N+](=O)[O-])cc(c34)C2=O)c1C returned Shn3 inh set2 2, EBV LMP1 NFkB 1, aSyn 5UTR inh 62*, FN deposit inh 6 and PAX8 reporter -8.
`COc1ccc2[nH]c(-c3cccc(F)c3)cc(=O)c2c1` gave Shn3 inh set2 -20, EBV LMP1 NFkB -6, EWS-Fli inh 30, aSyn 5UTR inh 63*, FN deposit inh 0 and PAX8 reporter -6.

Screening data (PubChem BioAssay)
